Test results from PubChem BioAssay AID602169 (The Scripps Research Institute Molecular Screening Center, 2012).
Activity calls are given as the source filed them.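 The calls were made as follows: active = luciferase reporter signal inhibited by 20% or more; inactive = inhibition below 20%.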

System: BG1Luc4E2 ER-luciferase reporter inhibition, 24 h
Assay: inhibitors of ER-driven luciferase reporter, late-stage follow-up, counter-screen for AHR activator project, BG1Luc4E2 ovarian carcinoma cells, luminescence (AID 602169)
Settings: at 10 µM; active compounds read high
How it was run: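 Material: BG1Luc4E2 human ovarian carcinoma cells with stable ERE-driven firefly luciferase; medium: phenol red-free DMEM with charcoal-stripped FBS; probe or stimulus: estradiol 17β stimulus; dosing: 10 µM, single concentration; incubation: 5-day estrogen depletion, then 24 h compound exposure at 37 °C; signal: luciferase luminescence after lysis; replication: triplicates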

SMILES	inhibition
Cc1nnc(N2C(=O)c3cccc4c([N+](=O)[O-])ccc(c34)C2=O)s1	0% (inactive)
Cc1csc(SCC(=O)Nc2ccc(Cl)cn2)n1	0% (inactive)
CCOC(=O)Cc1cc(-c2ccc(O)cc2)nc2ccc3ccccc3c12	28%
COc1cc2c(cc1NC(=O)Nc1ccc(C)cc1)oc1ccccc12	5% (inactive)
COc1ccccc1NC(=O)c1ccc2c(c1)nnn2C	0% (inactive)
COc1ccc(C(=O)Nc2cc(OC)c(NC(=O)c3ccco3)cc2OC)cc1	0% (inactive)
O=C(Nc1cccc(Cl)c1)c1cccnn1	2% (inactive)
CN(C)c1nc(N)nc(-c2nc3ccccc3s2)n1	44%
COc1ccc(Cl)cc1C(=O)Nc1ccc(N(C)C(C)=O)cc1	2% (inactive)
CCOc1ccccc1NC(=O)c1ccc2nccnc2c1	8% (inactive)
COc1ccccc1NC(=O)c1ccc(C(=O)Nc2ccccc2OC)nc1	0% (inactive)
O=C1c2ccccc2-c2nc3ccccc3nc21	34%
COc1ccccc1NC(=O)Nc1cccnc1	3% (inactive)
O=C(Nc1ccon1)c1cnc2sccn2c1=O	34%
Cc1c(-c2ccn[nH]2)cc(NC(=O)c2ccc(Cl)cc2)c(=O)n1N	1% (inactive)
Cn1c(C(=O)N2CCC(C(N)=O)CC2)cc2cc(Cl)ccc21	4% (inactive)
CCOc1ccc(NC(=O)c2cc3ccccc3cc2OC)cc1	5.3% (inactive)

SMILES	inhibition
Cc1cc(Nc2ccc(Br)cc2)n2nc(C)nc2n1	0% (inactive)
CN1CCN(CCCNC(=O)c2cc3c(-c4ccc(Cl)cc4)nn(C)c3s2)CC1	0% (inactive)
Cn1c(N)c(C(=O)Nc2ccccc2F)sc1=S	5% (inactive)
COc1ccc(NC(=O)c2cccc3c(Br)cccc23)cc1	31%
Cc1ccc(Nc2ncccc2C(N)=O)cc1	24%
CCOc1ccc(-c2cc(C)n3nc(C(N)=O)cc3n2)cc1	0% (inactive)
CCC(=O)Nc1cc(OC)c(NC(=O)c2ccccc2)cc1OC	1% (inactive)
O=C(CN1CCOCC1)Nc1nc2ccc([N+](=O)[O-])cc2s1	11% (inactive)
CC(=O)c1ccc(NC(=O)c2cc(Cl)nc3ccccc23)cc1	2% (inactive)
COc1cc2ccccc2cc1C(=O)Nc1ccc(C)cc1	40%
COc1ccccc1C(=O)Nc1ccc(N2CCCCC2)cc1	47%
Cc1nc(N)nc(Nc2ccc(Cl)cc2)c1Br	7% (inactive)
CCCC(=O)Nc1nn(C)c2nc3cc(C)ccc3cc12	0% (inactive)
Cc1ccc(-c2cc(-c3cccs3)[nH]n2)c(O)c1	20%
COC(=O)c1ccccc1NC(=O)Cn1ccnc1	3% (inactive)
Cc1ccccc1-c1nc(-c2cccnc2)no1	22%
